According to ChEMBL document CHEMBL1154522, “Aryl sulfamates are broad spectrum inactivators of sulfatases: effects on sulfatases from various sources” (Bioorg Med Chem Lett, 2009):

What was measured:
[1] = substrate: O=[N+]([O-])c1ccc(OS(=O)(=O)O)cc1; test: Activity at Pseudomonas aeruginosa recombinant arylsulfatase A expressed in Escherichia coli assessed per mg of protein
In short: (§1)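 Hydrolysis of potassium 4-nitrophenyl sulfate followed by release of 4-nitrophenol; Vmax is expressed per mg protein and Km in mM; Vmax/Km is derived from these.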

[2] = substrate: O=[N+]([O-])c1ccc(OS(=O)(=O)O)cc1; test: Activity at Pseudomonas aeruginosa recombinant arylsulfatase A expressed in Escherichia coli; in short: as §1

B1: Arylsulfatase (Pseudomonas aeruginosa (strain ATCC 15692 / PAO1 / 1C / PRS 101 / LMG12228)), P51691 (protein)
chain: MSKRPNFLVIVADDLGFSDIGAFGGEIATPNLDALAIAGLRLTDFHTASTCSPTRSMLLTGTDHHIAGIGTMAEALTPELEGKPGYEGHLNERVVALPELLREAGYQTLMAGKWHLGLKPEQTPHARGFERSFSLLPGAANHYGFEPPYDESTPRILKGTPALYVEDERYLDTLPEGFYSSDAFGDKLLQYLKERDQSRPFFAYLPFSAPHWPLQAPREIVEKYRGRYDAGPEALRQERLARLKELGLVEADVEAHPVLALTREWEALEDEERAKSARAMEVYAAMVERMDWNIGRVVDYLRRQGELDNTFVLFMSDNGAEGALLEAFPKFGPDLLGFLDRHYDNSLENIGRANSYVWYGPRWAQAATAPSRLYKAFTTQGGIRVPALVRYPRLSRQGAISHAFATVMDVTPTLLDLAGVRHPGKRWRGREIAEPRGRSWLGWLSGETEAAHDENTVTGWELFGMRAIRQGDWKAVYLPAPVGPATWQLYDLARDPGEIHDLADSQPGKLAELIEHWKRYVSETGVVEGASPFLVR
Vmax [1]: 6.1 mmol/min/mg
Km [2]: 0.77 µM
